The test system of data set [1] is Mus musculus. The data set can be described thus: Toxicity in diet-induced obese C57Bl/6J mouse model assessed as effect on heart size at 0.3 to 10 mg/kg, po administered daily for 23 days. The settings on record: in vivo. The arrangement: dose 0.3-10 mg/kg, route oral. Type of data set: organism-based. Put shortly:
(§1)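 C57Bl/6J mice aged six weeks were fed a high fat diet for 34 weeks. Body weight and food intake were monitored. BMD and body composition were assessed on day 22, and laboratory assessments were made at study end.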

The nature of data set [2]: Solubility of the compound at pH 7.04. The settings on record: buffer.
Data set [3] can be described thus: Intrinsic clearance in human hepatocytes assessed per million cells. The settings on record: read-out: CLH. Type of data set: ADME, cell-based, Hepatocyte.
A short description of data set [4]: Ratio of drug uptake in liver to plasma in diet-induced obese C57Bl/6J mouse model. In kind it is ADME, tissue-based.
Data set [5] deals with Homo sapiens. The data set can be described thus: Toxicity in healthy human with mildly elevated LDL-C level assessed as effect on free T3 level at 100 to 200 mg, po qd for 2 weeks. As to conditions: in vivo, 336 h. Type of data set: organism-based. The essentials: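 Healthy subjects with LDL-C >110 mg/dL received once daily oral doses for 2 weeks in a multiple ascending dose study. Free T3, free T4 and TSH were compared with placebo.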

Data set [6] addresses Cytochrome P450 3A5 (Homo sapiens, UniProt P20815). The data set can be described thus: Inhibition of CYP3A5 (unknown origin). In kind it is ADME.
In data set [7] the target is hERG (KCNH2) (Homo sapiens, UniProt Q12809). The data set can be described thus: Inhibition of human ERG. Put shortly:
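hERG channel blockade was expressed as an IC20.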

Data set [8] deals with Mus musculus. In words: Antidyslipidemic activity in diet-induced obese C57Bl/6J mouse model assessed as reduction in cholesterol level at 0.3 to 10 mg/kg, po administered daily for 23 days. In kind it is functional, organism-based. The essentials: as §1
The species named for data set [9] is Rattus norvegicus. The data set can be described thus: Antidyslipidemic activity in hypercholesterolemic rat model assessed as reduction in non-HDL-C level. In kind it is functional, organism-based.
In data set [10] the test system is Mus musculus. In words: Antidyslipidemic activity in diet-induced obese C57Bl/6J mouse model assessed as reduction in liver size at 0.3 to 10 mg/kg, po administered daily for 23 days. In kind it is functional, organism-based. The essentials: as §1
Data set [11] has as its system Homo sapiens. The data set can be described thus: Toxicity in healthy human with mildly elevated LDL-C level assessed as effect on QT interval at 5 to 200 mg, po qd for 2 weeks by multiple ascending dose study. In kind it is organism-based. As to conditions: in vivo, 336 h. The essentials: (§2)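 Multiple ascending dose study after single ascending dose study. Healthy subjects with LDL-C >110 mg/dL received once daily oral doses of 5 to 200 mg for 2 weeks. Safety and tolerability were assessed, covering QT interval, heart rate, vital signs and liver enzymes.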

Data set [12] has as its system Rattus norvegicus. The data set can be described thus: Cardiotoxicity in thyroidectomized rat assessed as induction of alpha-MHC hnRNA expression in cardiac myocyte at 5 to 37.5 mg/kg, ip measured after 6 hrs. In kind it is toxicity, organism-based, Heart. The arrangement: dose 5-37.5 mg/kg, route intraperitoneal. As to conditions: in vivo. The essentials:
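Thyroidectomized rats were dosed intraperitoneally at 5, 20 or 37.5 mg/kg, with 4 rats per group. Vehicle was 4% DMSO, 15% PEG-400 and 81% of 30% HPBCD in phosphate buffer. Cardiac α-MHC hnRNA, in arbitrary units, and plasma concentration were measured 6 h after dosing. Comparators were untreated thyroidectomized rats and euthyroid rats.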

In data set [13] the test system is Homo sapiens. The data set can be described thus: Toxicity in healthy human with mildly elevated LDL-C level assessed as effect on heart rate at 5 to 200 mg, po qd for 2 weeks by multiple ascending dose study. In kind it is organism-based. As to conditions: in vivo, 336 h. Put shortly:
as §2

In brackets after ≈: the same amount, converted by molar mass. Activity calls are given as the source filed them. No cut-off for these calls is given here. Some results are limits rather than exact numbers.

What is called solubility is the concentration that dissolves in the medium under given conditions. As usually defined, the Kp is tissue or fluid exposure divided by exposure in the circulation. By IC50 is commonly meant the concentration at which inhibition is half-maximal. A higher IC50 goes with lower potency. The term IC20 denotes the concentration at which the effect reaches the 20% level.

Chain of hERG (KCNH2) (Q12809 whole entry): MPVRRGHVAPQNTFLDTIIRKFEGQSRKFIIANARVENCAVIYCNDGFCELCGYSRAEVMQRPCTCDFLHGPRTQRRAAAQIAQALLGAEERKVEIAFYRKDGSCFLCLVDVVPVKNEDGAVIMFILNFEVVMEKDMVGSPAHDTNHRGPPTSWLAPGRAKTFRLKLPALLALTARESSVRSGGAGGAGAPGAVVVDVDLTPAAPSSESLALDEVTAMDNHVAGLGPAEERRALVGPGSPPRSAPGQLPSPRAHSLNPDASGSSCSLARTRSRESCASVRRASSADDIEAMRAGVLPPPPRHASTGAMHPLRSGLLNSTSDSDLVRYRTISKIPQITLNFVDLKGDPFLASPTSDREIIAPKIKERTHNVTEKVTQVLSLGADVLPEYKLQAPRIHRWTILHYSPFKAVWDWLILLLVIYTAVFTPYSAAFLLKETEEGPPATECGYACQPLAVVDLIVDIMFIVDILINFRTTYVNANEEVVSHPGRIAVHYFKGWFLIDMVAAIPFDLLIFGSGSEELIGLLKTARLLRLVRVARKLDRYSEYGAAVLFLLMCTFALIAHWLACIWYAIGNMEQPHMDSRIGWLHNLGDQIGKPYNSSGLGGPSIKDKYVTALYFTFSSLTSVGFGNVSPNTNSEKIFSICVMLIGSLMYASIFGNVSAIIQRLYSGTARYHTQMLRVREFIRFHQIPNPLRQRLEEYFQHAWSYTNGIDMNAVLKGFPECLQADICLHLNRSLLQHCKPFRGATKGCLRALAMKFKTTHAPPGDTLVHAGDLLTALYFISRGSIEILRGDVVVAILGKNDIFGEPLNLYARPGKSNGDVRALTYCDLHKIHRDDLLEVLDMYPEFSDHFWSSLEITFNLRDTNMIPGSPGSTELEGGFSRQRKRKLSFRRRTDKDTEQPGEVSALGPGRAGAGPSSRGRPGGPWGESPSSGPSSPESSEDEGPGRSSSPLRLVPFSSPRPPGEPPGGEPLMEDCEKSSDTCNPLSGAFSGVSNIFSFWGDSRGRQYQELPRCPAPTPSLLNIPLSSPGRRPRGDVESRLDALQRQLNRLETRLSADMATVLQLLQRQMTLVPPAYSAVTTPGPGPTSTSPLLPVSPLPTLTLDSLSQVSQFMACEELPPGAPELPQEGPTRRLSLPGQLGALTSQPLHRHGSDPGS
Chain of Cytochrome P450 3A5 (P20815 whole entry): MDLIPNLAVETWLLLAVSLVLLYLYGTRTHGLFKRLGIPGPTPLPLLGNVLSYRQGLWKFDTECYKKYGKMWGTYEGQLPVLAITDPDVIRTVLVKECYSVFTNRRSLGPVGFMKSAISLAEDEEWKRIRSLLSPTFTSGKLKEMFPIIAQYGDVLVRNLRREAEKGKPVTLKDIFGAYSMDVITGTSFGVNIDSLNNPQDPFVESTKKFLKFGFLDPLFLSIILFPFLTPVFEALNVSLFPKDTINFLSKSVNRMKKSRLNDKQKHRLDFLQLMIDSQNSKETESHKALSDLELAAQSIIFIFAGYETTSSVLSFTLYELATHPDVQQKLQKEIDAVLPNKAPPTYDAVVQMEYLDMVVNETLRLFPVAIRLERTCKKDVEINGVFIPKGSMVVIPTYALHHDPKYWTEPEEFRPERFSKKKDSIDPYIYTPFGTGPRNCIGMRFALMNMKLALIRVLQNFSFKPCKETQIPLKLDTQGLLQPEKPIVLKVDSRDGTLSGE

On to `CC(C)c1cc(Oc2c(Cl)cc(-n3nc(C#N)c(=O)[nH]c3=O)cc2Cl)n[nH]c1=O` [RESMETIROM], for which the Activity result in [1], in data set [5], in [11], in data set [12] and in data set [13] was “Non-toxic” throughout. The same compound gave a solubility in data set [2] of 1 µM (≈ 0.435 µg/mL). Besides, the hepatocyte CLint in data set [3] was 1.04 µL/min/1e6 cells. Further, in data set [4], the partition ratio (Kp) was 8. This compound also had a concentration for half-maximal inhibition (IC50) in data set [6] above 50 µM. In data set [7], this compound gave an IC20 of 30 µM. The result in [8], in [9] and in data set [10] was Active.

For the origin of these results see ChEMBL document CHEMBL3259553 (J Med Chem, 2014).
